Laboratory results published in PMC9075506 (RSC Advances, 2019).
Read-outs that look alike come from different tables or passages of the source.

What was measured:
[1] = normal rats, oral administration of PLA, tissue distribution; cited from earlier work
[2] = Pharmacokinetic study in sham rats after oral administration of PLA; assay type: in vivo; conditions: rat, plasma, 50 mg/kg
[3] = Pharmacokinetic study in 6-OHDA-induced PD rats after oral administration; assay type: in vivo; conditions: rat, plasma
[4] = assay type: in vitro ADME, rat; conditions: n = 3; for Stability, autosampler (20 °C, 4 h), RE: processed rat plasma; for Stability, long-term (−80 °C, 30 d), RE / Stability, short-term (4 °C, 48 h), RE / Stability, three freeze–thaw cycles, RE: rat plasma
How it was run: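 Plasma (50 μL) precipitated with methanol/acetonitrile (1:1) containing internal standard (10 ng mL−1), vortexed 3 min, centrifuged 12 000 g for 10 min. Supernatant was run on C18 UFLC with a 0.1% formic acid/acetonitrile gradient at 0.5 mL min−1, detected by positive-ESI MRM. Quantified by analyte/IS peak-area ratio against a 1/x2-weighted linear calibration; accuracy given as RE (%).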

[5] = high QC: spiked 160 ng mL^−1 (PLTR 4000 ng mL^−1)
[6] = low QC: spiked 0.6 ng mL^−1 (PLTR 15 ng mL^−1)
[7] = medium QC: spiked 10 ng mL^−1 (PLTR 250 ng mL^−1)

| Cmax [2] [ng/mL] | MRT [2] [h] | Tmax [2] [h] | half-life [2] [h] | AUC(0-t) ([3]; 50 mg/kg) [ng·h/mL] | Cmax ([3]; 50 mg/kg) [ng/mL] | MRT ([3]; 50 mg/kg) [h] | Tmax ([3]; 50 mg/kg) [h] | half-life ([3]; 50 mg/kg) [h] | Stability, autosampler (20 °C, 4 h), RE [4, 5] [%] | Stability, autosampler (20 °C, 4 h), RE [4, 6] [%] | Stability, autosampler (20 °C, 4 h), RE [4, 7] [%] | Stability, long-term (−80 °C, 30 d), RE [4, 5] [%] | Stability, short-term (4 °C, 48 h), RE [4, 5] [%] | Stability, three freeze–thaw cycles, RE [4, 5] [%] | Stability, long-term (−80 °C, 30 d), RE [4, 6] [%] | Stability, short-term (4 °C, 48 h), RE [4, 6] [%] | Stability, three freeze–thaw cycles, RE [4, 6] [%] | Stability, long-term (−80 °C, 30 d), RE [4, 7] [%] | Stability, short-term (4 °C, 48 h), RE [4, 7] [%] | Compound | other results |
| --- | --- | --- | --- | --- | --- | --- | --- | --- | --- | --- | --- | --- | --- | --- | --- | --- | --- | --- | --- | --- | --- |
| 89.1 ± 41.7 | 4.6 ± 1.33 | 0.45 ± 0.11 | 3.68 ± 1.32 | 242 ± 57.2 | 97.3 ± 18 | 2.98 ± 0.84 | 0.45 ± 0.21 | 2.42 ± 1.23 | −5.63 | −4.78 | 5.33 | −1.04 | −3.75 | 0.63 | −4.78 | −9.22 | −12.61 | 8.00 | 7.33 | CC(C)CNC(=O)/C=C/C=C/c1ccc2c(c1)OCO2 [PPL, piperlonguminine] | Crossing of the blood–brain barrier [1]: could cross the blood–brain barrier; AUC(0-inf) [2]: 318 ± 123 ng·h/mL; AUC(0-t) [2]: 302 ± 116 ng·h/mL; AUC(0-inf) ([3]; 50 mg/kg): 245 ± 57.5 ng·h/mL; Stability, three freeze–thaw cycles, RE [4, 7]: 6.67% |
| 1000 ± 146 | 6.83 ± 0.44 | 4.8 ± 2.28 | 3.4 ± 2.15 | 9700 ± 2670 | 978 ± 214 | 5.99 ± 0.63 | 4 ± 1.41 | 3.65 ± 3.45 | −5.00 | −2.67 | 7.67 | 0.21 | −2.92 | 0.42 | −7.44 | −4.06 | −5.06 | 10.33 | 11.33 | O=C(/C=C/C=C/c1ccc2c(c1)OCO2)N1CCCCC1 [PPR, piperine] | Crossing of the blood–brain barrier [1]: could cross the blood–brain barrier; AUC(0-inf) ([3]; 25 mg/kg): 7120 ± 1770 ng·h/mL; AUC(0-t) ([3]; 25 mg/kg): 7110 ± 1770 ng·h/mL; Cmax ([3]; 25 mg/kg): 825 ± 241 ng/mL; MRT ([3]; 25 mg/kg): 6.27 ± 0.56 h; Tmax ([3]; 25 mg/kg): 2.95 ± 2.06 h; half-life ([3]; 25 mg/kg): 2.41 ± 0.34 h; Stability, three freeze–thaw cycles, RE [4, 7]: 9.67% |
| 160 ± 120 | 3.72 ± 1.3 | 0.18 ± 0.09 | 4.16 ± 1.32 | 136 ± 45.6 | 123 ± 57.6 | 2.43 ± 1.52 | 0.18 ± 0.09 | 2.8 ± 1.71 | −9.38 | −2.28 | 7.33 | −6.25 | −8.33 | −4.79 | 0.94 | −3.50 | 4.67 | 6.33 | 10.00 | O=C(/C=C/CCc1ccc2c(c1)OCO2)N1CCCCC1 [PPRA, piperanine] | AUC(0-inf) [2]: 230 ± 150 ng·h/mL; AUC(0-t) [2]: 225 ± 155 ng·h/mL; AUC(0-inf) ([3]; 50 mg/kg): 137 ± 45.3 ng·h/mL; Stability, three freeze–thaw cycles, RE [4, 7]: 7.33% |
